Hits are enriched below; roughly 0.95% of the tested compounds scored in any of these assays.
PvdQ inh = P. aeruginosa PvdQ acylase inhibitors, primary screen, biochemical, fluorescence, plate reader and imaging, single point; purified PvdQ acylase; PvdQ acylase [Pseudomonas aeruginosa LESB58]; inhibition, % at 10 µM; 0.063% of 340,000 active; in the data active means inhibition above about 30%, passing the limit was not always enough;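 further: 0% = vehicle neutral wells and 100% = reference inhibitor wells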
CAL PDZ FP-1 = CAL PDZ peptide-binding inhibitors, primary screen, biochemical, fluorescence polarization, Cer-tagged CAL PDZ, HTS. Golgi-associated PDZ and coiled-coil motif-containing protein (Homo sapiens), Q9HD26. purified CAL PDZ, TMR-peptide fluorescence polarization, 1 h. inhibition, % at 20 µM. 0.02% of 330,000 active. AID 504414, 2011;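 active means highest replicate inhibition of at least 40%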;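 further: plate controls were DMSO neutral control wells for no effect and unlabeled competitor peptide control wells for full effect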
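System: purified tagged CAL PDZ domain construct (CerCALP). Schedule: 1 h incubation at room temperature before polarization reading. Medium: 25 mM sodium phosphate pH 7.4, 150 mM NaCl, TCEP, IgG, Thesit. Read-out: percent inhibition from loss of millipolarization. Measured by: FP readout, S and P plane fluorescence. Probe or stimulus: fluorescent TMR peptide probe.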
miR122 inh = miR-122 Renilla sensor signal increase in Huh7, primary screen, miR-122 inhibitor project, cell-based, single point, plate reader; Huh7 miR-122 Renilla luciferase sensor, 48 h; neutral wells = 0, positive control = 100; AID 602342, 2012; activation (reporter increase), % at 12.5 µM; 0.3% of 340,000 active;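 active means mean replicate activation score at least 90 and every replicate individually at or above 90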;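 further: higher luciferase means less miR-122 activity so hits act as miR-122 inhibitors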
CAL PDZ FP-2 = untagged CAL PDZ binding inhibitors, primary screen, biochemical, fluorescence polarization, HTS. Golgi-associated PDZ and coiled-coil motif-containing protein (Homo sapiens), Q9HD26. purified CAL PDZ, TMR-peptide fluorescence polarization, 1 h. inhibition, % at 24.9 µM. 0.92% of 300,000 active. AID 602252, 2012;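 active means mean inhibition of at least 30% with at least half of replicates also reaching 30%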;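 further: 0% = DMSO neutral control and 100% = excess unlabeled competitor peptide PRC23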
Starred values were filed as active, the others as inactive; nt = no result given; [ ] = remark or other dose.

SMILES	PvdQ inh	CAL PDZ FP-1	miR122 inh	CAL PDZ FP-2
COc1cc(Br)c(CCNC(=O)Cc2ccccc2)cc1OC	-9	-3	nt	-2
O=C(c1ccc(Cl)s1)N1CCCC1	-25	0	-7	-5
CCC(=O)c1ccc(N2CCCCC2)c(F)c1	-9	-2	nt	161*
O=C(Cn1cnc2c(cnn2-c2ccccc2Cl)c1=O)N1CCc2ccccc21	-21	-1	-2	1
Cc1ccc(OCCSc2cc(C)nc(N)n2)cc1	9	0	nt	-3
CCc1nnc(NS(=O)(=O)c2ccc(N3C(=O)c4ccccc4C3=O)cc2)s1	-14	-1	nt	84*
COc1ccc(CCNC(=O)c2cccc3ccccc23)cc1OC	-19	-1	-7	-2
CC(C)c1ccc(NC(=O)c2n[nH]c(=O)c3ccccc23)cc1	-15	-1	-3	35*
CCn1c(SCC(=O)Nc2cc(C)on2)nnc1-c1ccc(C)cc1	-7	-2	-5	-8
Cc1ccc(O)c(C(=O)C=Cc2ccccc2)c1	4	-1	nt	-5
CC12CN3CC(C)(CN(C1)C3c1ccc3ccccc3c1O)C2=O (stereo not given)	-19	nt	-4	93*
Cc1ccc(S(=O)(=O)N(C)C)cc1NC(=S)N1CCc2ccccc21	-5	-2	1	49*
Cc1ccc(C(=O)N/C(=C/c2ccc(-c3cc(C(F)(F)F)ccc3Cl)o2)C(=O)NCc2cccnc2)cc1	8	-3	-4	-3
Cc1ccnc(NC(=O)c2cccs2)c1	-8	0	-5	-3
COc1cc2[nH]c(=S)n(Cc3ccc(C)cc3)c(=O)c2cc1OC	-15	8	nt	40*
Cc1nn2c(-c3ccc(F)cc3)ccnc2c1Cl	-5	1	1	61*
COCCN(C(=O)COC(=O)CCc1nc2ccccc2s1)c1c(N)n(Cc2ccccc2)c(=O)[nH]c1=O	2	-2	nt	-4
CCOC(=O)C1CCN(c2nc(-c3ccc(C)cc3)nc3ccccc23)CC1	-17	-2	nt	85*
Cc1ccccc1Nc1c(-c2ccccn2)nc2ccccn12	-5	0	-4	82*
O=C(Cc1ccccc1)OCC(=O)c1cccc([N+](=O)[O-])c1	-15	0	-10	47*
c1ccc2nc(N3CCOCC3)c(N3CCCC3)nc2c1	-3	9	13	71*
S=c1nc(COc2ccccc2)[nH]c2ccccc12	-7	1	-3	0
Cc1cc(F)c(F)cc1C(=O)N1CCCC1	-10	0	nt	53*
Cc1cc(C)cc(NS(=O)(=O)c2ccc3oc(=O)ccc3c2)c1	6	0	105*	1
CCC(=NC)C1=C(O)CC(c2ccccc2)CC1=O (stereo not given)	-12	nt	-5	71*
SMILES	PvdQ inh	CAL PDZ FP-1	miR122 inh	CAL PDZ FP-2
CCC(C)(C)NC(=O)C1CCN(c2nc(OC)nc(OC)n2)CC1	-10	1	nt	34*
COc1cc(S(=O)(=O)N2CCCCC2)ccc1NC=O	-1	-1	-5	1
CC1Cc2cc(S(=O)(=O)NCCc3ccccc3)ccc2N1C(=O)C1CC1 (stereo not given)	-6	-3	132*	-3
COCC#Cc1ccc2c(c1)O[C@H](CN(C)S(=O)(=O)c1ccc(OC)cc1)[C@H](C)CN([C@H](C)CO)S2(=O)=O	nt	nt	120*[16.7 µM]	nt
COc1ccc(OC)c(C(C[N+](=O)[O-])c2c(C)cc3ccccn23)c1 (stereo not given)	-18	0	-3	48*
CC(=O)N1c2ccc(S(=O)(=O)NCCC(=O)N(C)Cc3ccccc3)cc2CC1C (stereo not given)	-11	-1	10	-1
Cc1ccc(COC(=O)CCc2nc3ccccc3c(=O)[nH]2)cc1	-14	-1	-2	-3
CSc1nsc(SCC(=O)Nc2ccc(C(=O)O)cc2)n1	-15	-2	-3	-10
COc1ccccc1Oc1ccc2c(c1)C(=O)N(CC(=O)O)C2=O	-1	0	nt	0
COc1cccc(CNC(=O)c2ccc(COc3ccccc3)cc2)c1	8	-2	nt	nt
COc1ccc(C2=NOC(C(=O)NCc3ccc(F)cc3)C2)cc1 (stereo not given)	-15	0	8	nt
Cc1ccc(Cn2c(N)c(S(=O)(=O)c3cccs3)c3nc4ccccc4nc32)cc1	-4	1	27	-6
COc1ccccc1NC(=S)N(Cc1cccnc1)Cc1ccco1	-6	-1	0	2
Cc1cc(Cl)c(S(=O)(=O)Nc2ccc3c(c2)OCO3)cc1OCC(N)=O	-11	0	37	-3
OC[C@H]1O[C@@H](n2cnc3c(Nc4ccccc4)ncnc32)[C@H](O)[C@@H]1O	-11	0	2	-1
O=C(NNC(=O)C1CCC1)c1ccc(Br)cc1	-21	0	nt	50*
COc1ccc(OC)c(C2C3=C(COC3=O)Nc3cc4c(cc32)OCO4)c1 (stereo not given)	-7	0	140*	nt
Cc1ccc(-n2nc(C)c3c2OC(N)=C(C#N)C3c2ccco2)cc1 (stereo not given)	5	-1	9	1
O=[N+]([O-])c1ccc(NN=Cc2ccc(O)cc2)nc1	11	1	nt	-1
C[C@@H]1CN([C@H](C)CO)C(=O)c2cccc(NC(=O)NC3CCCCC3)c2O[C@H]1CN(C)Cc1ccc(Cl)c(Cl)c1	nt	nt	118*[16.7 µM]	nt
CCCNC(=S)NC1CC2CCCC(C1)N2Cc1ccccc1OC (stereo not given)	nt	nt	2	nt
C=CCC1NS(=O)(=O)O[C@H](CCCC)[C@@H]1O (stereo not given in full)	-16	0	1	-4
CCOC(=O)c1cnc2nc(C(F)(F)F)[nH]n2c1=O	-10	-1	-10	103*
COc1ccc(N2CCN(Cc3nc4sc(C)c(C)c4c(=O)[nH]3)CC2)cc1	-28	0	nt	-1
Cc1nc(-c2ccc(NC(=O)Cc3ccccc3)cc2)cs1	-15	nt	-10	66*
SMILES	PvdQ inh	CAL PDZ FP-1	miR122 inh	CAL PDZ FP-2
CCOc1ccc(NC(=O)CSc2nnnn2-c2ccc(C(N)=O)cc2)cc1	-19	nt	nt	66*
CCSc1nsc(NC(=O)Nc2cccc(F)c2)n1	-10	8	-23	70*
Cc1cccc(Cn2nc(C(C)(C)C)cc2C(=O)Nc2ccc(F)cc2)c1	-6	-2	38	nt
Cc1ccccc1N1C(=O)CSC1=C(C#N)C#N	0	0	1	-11
CCOC(=O)N1CCC(NC(=O)c2cc(C(=O)Nc3ccc(F)cc3F)ccc2CO)CC1	-10	-1	-5	nt
CCn1c(C)nnc1SCC(=O)Nc1ccc(N2CCOCC2)cc1	-7	-1	nt	nt
O=[N+]([O-])c1ccc(-c2nc(Nc3cccc(O)c3)c3ccccc3n2)cc1	-11	nt	-6	78*

Screening data as filed in PubChem BioAssay.
